Published values collected from several papers.
Lines come from different studies, so protocols differ.
Target: Serine/threonine-protein kinase RIO2 (RIOK2, Homo sapiens, UniProt Q9BVS4)

Structure (SMILES) | effect on | technique | tested at | remaining binding [%]
C[C@H]1CCN(c2nccc(-c3cnn4ncccc34)n2)C1 | binding | – | 1 µM | 90
N#Cc1ccccc1CSc1nnc2c(n1)[nH]c1ccccc12 | binding | competition with immobilised ligand | 10 µM | 94
FC(F)(F)Oc1cccc(-c2cnc3ccc(-c4ccncc4)nn23)c1 | binding | competition with immobilised ligand | 5 µM | 7.7
CCN1CCN(Cc2ccc(C(=O)Nc3ccc(C)c(Oc4ccc5c(c4)CC(=O)N5)c3)cc2C(F)(F)F)CC1 | binding | competition with immobilised ligand | 1 µM | 100
CCS(=O)(=O)c1cc2cc(C[C@](O)(CC(C)(C)c3ccc(F)cc3C(N)=O)C(F)(F)F)[nH]c2cn1 | cell-free assay | competition with immobilised ligand | 1 µM | 100
N[C@@H]1CCN(c2nccc(-c3cnn4ncccc34)n2)C1 | binding | – | 1 µM | 37
c1cncc(-c2cccc(Nc3nccc(NC4CCCCC4)n3)c2)c1 | binding | competition with immobilised ligand | 10 µM | 37
C[C@@H]1CN(c2ccc3ncc(-c4ccc5[nH]nc(C6CC6)c5c4)n3n2)C[C@H](C)O1 | binding | competition with immobilised ligand | 50 nM | 76
O=C(NCCCN1CCOCC1)c1ccc(Nc2nccc(-c3cc4ccccc4s3)n2)cc1 | binding | competition with immobilised ligand | 1 µM | 47
c1ccc(N2CCN(Cc3nc4ccccc4[nH]3)CC2)nc1 | binding | competition with immobilised ligand | 1 µM | 100
F[C@@H]1CCN(c2nccc(-c3cnn4ncccc34)n2)C1 | binding | – | 1 µM | 64
Cc1nc(N2CC[C@@H](O)C2)ncc1-c1cc(C(F)(F)F)cc2[nH]ncc12 | binding | competition with immobilised ligand | 1 µM | 100
COc1cnc(Nc2cccc(S(N)(=O)=O)c2)nc1N1CCN(c2ccccc2)C(=O)C1 | binding | competition with immobilised ligand | 1 µM | 100
O=C(NCC1CCOCC1)c1n[nH]cc1NC(=O)c1c(F)cccc1F | binding | competition with immobilised ligand | 1 µM | 35
O=c1nc(-c2ccccn2)sc2ccccc12 | binding | competition with immobilised ligand | 1 µM | 94
O=C(c1ccc(Nc2ncc(Cl)c(-c3ccc(Cl)s3)n2)cc1)N1CCC(N2CCCC2)CC1 | binding | competition with immobilised ligand | 1 µM | 49
CS(=O)(=O)N1CCCC(NC(=O)[C@H](CCC2CCCCC2)NC(=O)c2ccc(CNc3ncnc4c3nnn4-c3ccccc3)cc2)C1 (stereo partly drawn) | cell-free assay | competition with immobilised ligand | 0.1 µM | 99
Cc1cnc(Nc2ccc(C(=O)N3CCC(N4CCCC4)CC3)cc2)nc1-c1cc2ccccc2s1 | binding | competition with immobilised ligand | 1 µM | 40
CNC(=O)Nc1ccc2c(c1)[C@@]1(CC2)OC(=O)N(CC(=O)N(Cc2ccc(F)cc2)[C@@H](C)C(F)(F)F)C1=O | cell-free assay | competition with immobilised ligand | 1 µM | 83
Cc1cnn2ncc(-c3ccnc(N(C)C)n3)c2c1 | binding | – | 1 µM | 92
CN(C)C(=O)Cn1cc(-c2nc([C@@](C)(c3ccc(-c4cnc(N)nc4)cc3)C3CC3)no2)cn1 | cell-free assay | competition with immobilised ligand | 1 µM | 87
CC(C)(C)c1ccc(-c2nc(CBr)nn2-c2cccc(O)c2)cc1 | cell-free assay | competition with immobilised ligand | 10 µM | 84
CN(c1nccc(-c2cnn3ncccc23)n1)C1CC1 | binding | – | 1 µM | 99
C[C@@H](c1ccc(-n2cnc3c(N)ncnc32)cc1)N1CCc2nn(C)c(Cc3ccccc3)c2C1=O | binding | competition with immobilised ligand | 0.1 µM | 97
